The values below come from ChEMBL document CHEMBL3576833, “Design and Synthesis of Acetylenyl Benzamide Derivatives as Novel Glucokinase Activators for the Treatment of T2DM” (ACS Med Chem Lett, 2015).

The target in one data set is T1, Hexokinase-4 (Homo sapiens, UniProt P35557).
T1 sequence (P35557 whole entry): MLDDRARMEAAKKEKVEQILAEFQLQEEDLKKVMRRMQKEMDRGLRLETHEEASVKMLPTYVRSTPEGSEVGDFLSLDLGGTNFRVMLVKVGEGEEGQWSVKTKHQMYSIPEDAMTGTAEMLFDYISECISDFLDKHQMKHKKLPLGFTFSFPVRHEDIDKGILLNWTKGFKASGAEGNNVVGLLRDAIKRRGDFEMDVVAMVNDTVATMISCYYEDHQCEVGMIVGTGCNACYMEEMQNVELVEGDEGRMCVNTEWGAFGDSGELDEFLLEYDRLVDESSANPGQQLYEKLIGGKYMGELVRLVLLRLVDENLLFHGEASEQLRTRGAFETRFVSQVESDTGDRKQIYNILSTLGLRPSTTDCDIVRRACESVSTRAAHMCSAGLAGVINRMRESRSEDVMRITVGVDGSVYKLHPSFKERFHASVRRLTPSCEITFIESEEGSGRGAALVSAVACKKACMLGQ
Nature of the data set: Activation of recombinant human pancreatic glucokinase using 10 mM glucose as substrate by G6PDH coupled assay. In outline:
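Recombinant human pancreatic glucokinase, with glucose at 10 mM. Activity was read as the increase in GK enzyme activity. EC50, Vmax and S0.5 were derived from this. Values are means of triplicate runs.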

Data set [1] has as its system Mus musculus. Nature of the data set: Antidiabetic activity in C57BL/6 mouse assessed as reduction of blood glucose AUC at 50 mg/kg, po administered 30 mins prior to glucose challenge measured over 180 mins by OGTT relative to vehicle-treated control. It is filed as functional. Also on record: scale not given: the % may be the effect or the level left. The gist of the method:
(§1)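 Oral glucose tolerance test in C57BL/6J mice with oral dosing. Blood glucose was followed after the glucose challenge, and the result was expressed as the % reduction in blood glucose AUC.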

Data set [2] relates to Mus musculus. Nature of the data set: Antidiabetic activity in C57BL/6 mouse assessed as reduction of blood glucose AUC at 30 mg/kg, po administered 30 mins prior to glucose challenge measured over 180 mins by OGTT relative to vehicle-treated control. Also on record: scale not given: the % may be the effect or the level left. It counts as functional. The gist of the method: as §1

The nature of data set [3]: Solubility of the compound at pH 7.4. It is filed as physicochemical. Particulars: buffer.
Data set [4] is described as follows: Apparent permeability of the compound by PAMPA. It is filed as physicochemical.
For data set [5], the system named is Mus musculus. Nature of the data set: Antidiabetic activity in C57BL/6J mouse assessed as blood glucose level at 30 mg/kg, po after 60 mins by fasted glucose tolerance test. It is filed as functional. The gist of the method:
(§2)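 Fasted glucose tolerance test in C57BL/6J mice. Animals were fasted and dosed orally, with no glucose challenge. Blood glucose was measured at 60 min.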

Data set [6] is described as follows: Clearance in ICR mouse at 3 mg/kg, iv and 10 mg/kg, po. It is filed as ADME, organism-based. Particulars: in vivo.
Data set [7] can be described thus: Oral bioavailability in ICR mouse at 10 mg/kg. It counts as ADME, organism-based. Particulars: in vivo.
A short description of data set [8]: Volume of distribution at steady state in ICR mouse at 3 mg/kg, iv and 10 mg/kg, po. It is filed as ADME, organism-based. Particulars: in vivo, read-out: Vdss.
Data set [9] relates to Mus musculus. Nature of the data set: Toxicity in C57BL/6J mouse assessed as hypoglycemic effect at 30 mg/kg, po after 60 mins. It is filed as organism-based. Particulars: in vivo, 1 h. In outline: as §2
Data set [10] in a line: Elimination half life in ICR mouse at 3 mg/kg, iv and 10 mg/kg, po. It is filed as ADME, organism-based. Particulars: in vivo, read-out: beta t1/2 (converted).

The structures appear in SMILES notation. In brackets after ≈: the same amount, converted by molar mass.

Regarding `COCC#Cc1cc(O[C@@H](C)COC)cc(C(=O)Nc2ccn(C)n2)c1`, the EC50 on Hexokinase-4 was 1870 nM.

For `COC[C@H](C)Oc1cc(C#CCOC2CCCCO2)cc(C(=O)Nc2ccn(C)n2)c1` (stereo not given in full), the Activity in the data set with Mus musculus [1] was 44.7%. Besides, the EC50 on Hexokinase-4 was found to be 6 nM.

For `COC[C@H](C)Oc1cc(C#CCN(C)C)cc(C(=O)Nc2ccn(C)n2)c1`, on Hexokinase-4, the EC50 turned out to be 7700 nM.

Consider `COC[C@H](C)Oc1cc(C#CCNc2ncccn2)cc(C(=O)Nc2ccn(C)n2)c1`, for which, on Hexokinase-4, the EC50 worked out at 301 nM.

With `COC[C@H](C)Oc1cc(C#Cc2ccccc2OC)cc(C(=O)Nc2ccn(C)n2)c1`, the Activity in the data set on Mus musculus [2] is reported as 49.1%. Further, at Hexokinase-4, the EC50 turned out to be 21 nM.

As for `COC[C@H](C)Oc1cc(C#Cc2ccc3[nH]ccc3c2)cc(C(=O)Nc2ccn(C)n2)c1`, the EC50 on Hexokinase-4 came to 12 nM.

Consider `COC[C@H](C)Oc1cc(C#Cc2ccc3c(c2)OCO3)cc(C(=O)Nc2ccn(C)n2)c1`, for which, on Hexokinase-4, the EC50 worked out at 30 nM.

As to `COC[C@H](C)Oc1cc(C#Cc2ccc(N)cc2)cc(C(=O)Nc2ccn(C)n2)c1`, in the data set on Mus musculus [1], the Activity came out at 53.5%. On Hexokinase-4, the 50% effective concentration (EC50) came to 34 nM.

In the case of `COC[C@H](C)Oc1cc(C#Cc2cccc(N)c2)cc(C(=O)Nc2ccn(C)n2)c1`, the Activity in the data set with Mus musculus [1] is 52.1%; in the data set with Mus musculus [2], 47.4%; with Mus musculus [5], above 55 mg/dL; in the data set on Mus musculus [9], “Non-toxic”. In addition, in data set [3], the solubility was found to be 22.2 µM (≈ 8.98 µg/mL). In [4], the apparent permeability coefficient (Papp) turned out to be 3.43 ×10⁻⁶ cm/s. Also, the clearance in [6] is 43.2 mL/min/kg. Moreover, the bioavailability in data set [7] stood at 49%. Also, the Vd in [8] was 1.44 L/kg. Also, the half-life in data set [10] is 1.1 h. Also, the concentration giving a half-maximal response (EC50) on Hexokinase-4 was 27 nM.

On to `COC[C@H](C)Oc1cc(C#Cc2cccc(O)c2)cc(C(=O)Nc2ccn(C)n2)c1`, for which the concentration giving a half-maximal response (EC50) at Hexokinase-4 was determined as 39 nM.

As for `COC[C@H](C)Oc1cc(C#Cc2cccc(N(C)C)c2)cc(C(=O)Nc2ccn(C)n2)c1`, in the data set with Mus musculus [1], the Activity is recorded as 43.7%. Moreover, at Hexokinase-4, the concentration giving a half-maximal response (EC50) came to 37 nM.

Consider `CCN(CC)c1cccc(C#Cc2cc(O[C@@H](C)COC)cc(C(=O)Nc3ccn(C)n3)c2)c1`, for which the 50% effective concentration (EC50) on Hexokinase-4 came to 163 nM.

For `COC[C@H](C)Oc1cc(C#Cc2cccc(NCCN(C)C)c2)cc(C(=O)Nc2ccn(C)n2)c1`, the Activity in the data set on Mus musculus [2] turned out to be 56%. At Hexokinase-4, the EC50 was found to be 6 nM.

On to `COC[C@H](C)Oc1cc(C#Cc2cccc(NCCN3CCCC3)c2)cc(C(=O)Nc2ccn(C)n2)c1`, for which, in the data set with Mus musculus [1], the Activity is 51.4%. Besides, the half-maximal effective concentration (EC50) at Hexokinase-4 amounted to 6 nM.

Take `COC[C@H](C)Oc1cc(C#Cc2cccc(NCCN3CCCCC3)c2)cc(C(=O)Nc2ccn(C)n2)c1`: in the data set on Mus musculus [1], the Activity was determined as 54%. Besides, the EC50 at Hexokinase-4 is 6 nM.

`COC[C@H](C)Oc1cc(C#Cc2cccc(NCCN3CCOCC3)c2)cc(C(=O)Nc2ccn(C)n2)c1`: in the data set with Mus musculus [1], the Activity was determined as 47.9%. For the same molecule, at Hexokinase-4, the EC50 turned out to be 20 nM.

`COCCNc1cccc(C#Cc2cc(O[C@@H](C)COC)cc(C(=O)Nc3ccn(C)n3)c2)c1`: in the data set with Mus musculus [2], the Activity was found to be 41%. At Hexokinase-4, the EC50 amounted to 39 nM.

Regarding `COC[C@H](C)Oc1cc(C#Cc2cccc(NCCn3ccnc3C)c2)cc(C(=O)Nc2ccn(C)n2)c1`, the EC50 at Hexokinase-4 turned out to be 9 nM.

On to `COC[C@H](C)Oc1cc(C#Cc2cccc(OC(C)C)c2)cc(C(=O)Nc2ccn(C)n2)c1`, for which the EC50 at Hexokinase-4 came out at 53 nM.

`COC[C@H](C)Oc1cc(C#Cc2cccc(OCC#N)c2)cc(C(=O)Nc2ccn(C)n2)c1`: the EC50 at Hexokinase-4 is 46 nM.

For `COC[C@H](C)Oc1cc(C#Cc2cccc(OCCN3CCCC3)c2)cc(C(=O)Nc2ccn(C)n2)c1`, in the data set with Mus musculus [1], the Activity turned out to be 51.6%. Also, the concentration for a half-maximal effect (EC50) on Hexokinase-4 is 6 nM.

Consider `COC[C@H](C)Oc1cc(C#Cc2cccc(OCCN3CCCCC3)c2)cc(C(=O)Nc2ccn(C)n2)c1`, for which the Activity in the data set with Mus musculus [1] amounted to 46%. On Hexokinase-4, the EC50 was 7 nM.

Take `COC[C@H](C)Oc1cc(C#Cc2cccc(OCCN3CCOCC3)c2)cc(C(=O)Nc2ccn(C)n2)c1`: the concentration for a half-maximal effect (EC50) on Hexokinase-4 came to 16 nM.

Regarding `N[C@@H](CC(=O)N1CCn2c(nnc2C(F)(F)F)C1)Cc1cc(F)c(F)cc1F` [SITAGLIPTIN], in the data set on Mus musculus [2], the Activity is 22.6%.
